The subject of assay [1] is Rattus norvegicus. The assay can be described thus: Evaluated for inhibition of basal gastric acid secretion in pyolus-ligated rats after intraduodenal administration. The following applies: Stomach, id.
The test system of assay [2] is Canis familiaris. The assay is described as follows: Evaluated against tetragastrin stimulated gastric acid secretion in conscious Hiedenhain-pouch dogs at a dose of 0.32 mg/kg, po. The following applies: Canis lupus familiaris, Stomach. The format is functional. Put shortly:
(§1)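 Beagle Heidenhain-pouch dogs, 8–13 kg, oral dosing. Acid concentration titrated to pH 7 with 0.1 N NaOH; total acid output is volume × concentration. Change is relative to predosing output. ED50 by probit from three or four doses, three or four dogs per dose.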

The subject of assay [3] is Rattus norvegicus. The assay can be described thus: Effect on gastric mucosal blood flow 60 minutes after administration of HCl and aspirin after drug dosing at 10 mg/kg intragastrically. The settings on record: route intragastric. The format is functional, Gastric mucosa. Put shortly:
(§2)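 Male rats, five per group, test drug suspended in 0.1% MC given intragastrically. Aspirin 200 mg/kg in 0.2 N HCl/0.1% MC (0.2 mL) given ig 15 min later. […] Reported as mean ± SEM and % of initial.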

Assay [4] deals with Rattus norvegicus. The assay can be described thus: Inhibition of aspirin induced gastric lesions in rats after peroral dose of 32 mg/kg. Type of assay: functional. The following applies: Stomach, route oral. Put shortly:
(§3)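 Male SD rats (~200 g), fasted 24 h. Test compound given orally in 0.1% MC, then aspirin 200 mg/kg in 0.2 N HCl/0.1% MC (10 mL/kg) orally 30 min later. Rats killed 1 h after aspirin. Ulcer index is the summed lesion length (mm); % inhibition is relative to controls. Seven rats per group for screening; ED50 by probit from three doses, ten rats per dose.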

In assay [5] the test system is Rattus norvegicus. The assay is described as follows: Effect on gastric mucosal blood flow at basal value which is 15 minutes before dosing of drugs at 32 mg/kg intragastrically. The format is functional, Gastric mucosa. The following applies: route intragastric. Put shortly: as §2
For assay [6], the system named is Canis familiaris. The assay is described as follows: Effective dose against tetragastrin stimulated gastric acid secretion in conscious Hiedenhain-pouch dogs after peroral administration. The format is functional. The following applies: Canis lupus familiaris, Stomach, po. Put shortly:
as §1

For assay [7], the system named is Rattus norvegicus. The assay can be described thus: Effect on gastric mucosal blood flow 15 minutes before dosing of HCl and aspirin after drug dosing at 32 mg/kg intragastrically. Type of assay: functional, Gastric mucosa. The following applies: route intragastric. Put shortly: as §2
The target in assay [8] is Histamine H2 receptor (Cavia porcellus) (UniProt P47747). The assay is described as follows: H2 receptor antagonistic activity against histamine stimulated chronotropic response in isolated guinea pig right atrium at 1x10E-6 g/mL. The settings on record: Cardiac atrium. Type of assay: functional, tissue-based. Put shortly:
(§4)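 Guinea pig atrial strip under 0.3–0.6 g tension in Tyrode solution, 30 °C, gassed with 95% O2-5% CO2. Beating rate recorded. Histamine HCl 1 × 10-6 g/mL given; after washout, test compound added (single-concentration screen 1 × 10-6 g/mL) and histamine response compared before and 30 min after dosing. IC50 from three doses by probit analysis, three atria per dose.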

For assay [9], the system named is Rattus norvegicus. The assay can be described thus: Effect on gastric mucosal blood flow 60 minutes after administration of HCl and aspirin after drug dosing at 32 mg/kg intragastrically. Type of assay: functional, Gastric mucosa. The settings on record: route intragastric. Put shortly:
as §2

The test system of assay [10] is Rattus norvegicus. The assay can be described thus: Effective dose against indomethacin induced gastric lesions in rats after peroral administration. Type of assay: functional. The settings on record: Stomach, po. Put shortly: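 Male SD rats (~200 g), fasted 24 h, dosed orally with test compound in 0.1% MC, ten per group. Indomethacin 5 mg/kg in 0.1% MC given orally 30 min later, then 0.35 N HCl (5 mL/kg) orally after 1 h. Killed 1 h after that. Ulcer index is the summed lesion length. ED50 by probit from three doses.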

Another assay deals with Histamine H2 receptor (Cavia porcellus, UniProt P47747). The assay can be described thus: Compound was tested for H2 receptor antagonistic activity against histamine stimulated chronotropic response in isolated guinea pig right atrium. Type of assay: functional, tissue-based, Cardiac atrium. Put shortly:
as §4

Assay [11] relates to Rattus norvegicus. The assay can be described thus: Inhibition of histamine stimulated gastric acid secretion in lumen perfused anaesthetized rats after 1 mg/kg intravenous dose. The settings on record: Stomach. Type of assay: functional. Put shortly: (§5)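 Male SD rats (~250 g), fasted 24 h, urethane 1.25 g/kg ip. Stomach lumen perfused with saline; perfusate titrated with 25 mM NaOH. Histamine infused iv at 3 mg/kg/h. At plateau, compound given iv at 1 mg/kg. Result expressed as maximal inhibition of acid output; n = 2.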

Assay [12] relates to Rattus norvegicus. The assay can be described thus: Effect on gastric mucosal blood flow 15 minutes before dosing of HCl and aspirin after drug dosing at 10 mg/kg intragastrically. The format is functional, Gastric mucosa. The settings on record: route intragastric. Put shortly:
as §2

Assay [13] concerns Rattus norvegicus. The assay can be described thus: Effective dose against aspirin induced gastric lesions in rats after peroral administration. Type of assay: functional. The following applies: Stomach, po. Put shortly:
as §3

Assay [14] has as its system Rattus norvegicus. The assay is described as follows: Effect on gastric mucosal blood flow at basal value which is 15 minutes before dosing of drugs at 10 mg/kg intragastrically. The settings on record: route intragastric. Type of assay: functional, Gastric mucosa. Put shortly:
as §2

Assay [15] has as its system Rattus norvegicus. The assay can be described thus: Effect on gastric mucosal blood flow 30 minutes after administration of HCl and aspirin after drug dosing at 32 mg/kg intragastrically. The format is functional, Gastric mucosa. The following applies: route intragastric. Put shortly: as §2
Assay [16] concerns Rattus norvegicus. The assay can be described thus: Effect on gastric mucosal blood flow 30 minutes after administration of HCl and aspirin after drug dosing at 10 mg/kg intragastrically. Type of assay: functional, Gastric mucosa. The settings on record: route intragastric. Put shortly:
as §2

For assay [17], the system named is Rattus norvegicus. The assay can be described thus: Evaluated against aspirin induced gastric lesions in rats after peroral dose of 100 mg/kg. The format is functional. The following applies: Stomach, route oral. Put shortly:
as §3

Assay [18] deals with Rattus norvegicus. The assay can be described thus: Effect on gastric mucosal blood flow 60 minutes after administration of HCl and aspirin after drug dosing at 100 mg/kg intragastrically. Type of assay: functional, Gastric mucosa. The following applies: route intragastric. Put shortly:
as §2

Assay [19] deals with Rattus norvegicus. The assay is described as follows: Effect on gastric mucosal blood flow at basal value which is 15 minutes before dosing of drugs at 100 mg/kg intragastrically. The following applies: route intragastric. Type of assay: functional, Gastric mucosa. Put shortly:
as §2

Assay [20] deals with Rattus norvegicus. The assay can be described thus: Effect on gastric mucosal blood flow 15 minutes before dosing of HCl and aspirin after drug dosing at 100 mg/kg intragastrically. Type of assay: functional, Gastric mucosa. The following applies: route intragastric. Put shortly:
as §2

Assay [21] concerns Rattus norvegicus. The assay can be described thus: Effect on gastric mucosal blood flow 30 minutes after administration of HCl and aspirin after drug dosing at 100 mg/kg intragastrically. The format is functional, Gastric mucosa. The following applies: route intragastric. Put shortly:
as §2

Assay [22] deals with Rattus norvegicus. The assay is described as follows: Evaluated for inhibition of basal gastric acid secretion on pyolus-ligated rats after intraduodenal administration. The settings on record: Stomach, id.
The subject of assay [23] is Canis familiaris. The assay is described as follows: Evaluated against tetragastrin stimulated gastric acid secretion in conscious Hiedenhain-pouch dogs at a dose of 0.32 mg/Kg, po. Type of assay: functional. The settings on record: Canis lupus familiaris, Stomach. Put shortly: as §1
The test system of assay [24] is Rattus norvegicus. The assay is described as follows: Evaluated against histamine stimulated gastric acid secretion in lumen perfused anaesthetized rats after 1 mg/kg intravenous dose. Type of assay: functional. The settings on record: Stomach. Put shortly:
as §5

Assay [25] is filed under the species Canis familiaris. The assay is described as follows: animal or person. The following applies: Canis lupus familiaris, Stomach, po, read-out: Inhibition.

Some results are limits rather than exact numbers.

For orientation: ED50 means the midpoint of the dose-response relation. Low readings indicate an effect at a small dose, high ones a need for a large dose. One may read the inhibition as the share of the control response that was lost under treatment. A lower inhibition goes with little suppression. For orientation: IC50 means the concentration that gives 50% inhibition. Low values mean greater potency, high ones weaker potency.

Histamine H2 receptor (Cavia porcellus), sequence (P47747 whole entry): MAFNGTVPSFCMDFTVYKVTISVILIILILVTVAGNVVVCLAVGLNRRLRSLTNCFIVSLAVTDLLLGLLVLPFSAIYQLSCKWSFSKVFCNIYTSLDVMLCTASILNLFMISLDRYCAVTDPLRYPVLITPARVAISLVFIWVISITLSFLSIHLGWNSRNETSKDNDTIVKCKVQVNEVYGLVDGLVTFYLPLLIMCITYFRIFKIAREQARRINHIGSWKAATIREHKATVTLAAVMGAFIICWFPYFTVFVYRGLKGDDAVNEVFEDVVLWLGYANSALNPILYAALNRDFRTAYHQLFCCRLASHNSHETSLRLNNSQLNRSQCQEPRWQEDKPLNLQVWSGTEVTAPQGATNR
Histamine H2 receptor, sequence (P47747 whole entry): as above

Regarding `CC(=O)NCc1cccc(-c2csc(N=C(N)N)n2)n1.Cl`, the ED50 in the assay on Rattus norvegicus [1] came out at 12.6 mg/kg; in the assay with Canis familiaris [6], 0.063 mg/kg; in the assay with Rattus norvegicus [10] it was 6.5 mg/kg; in the assay on Rattus norvegicus [13], 13.3 mg/kg. This compound came in with an inhibition in vivo at 0.32 mg/kg in the assay on Canis familiaris [2] of 95%. Moreover, the Flow rate in the assay with Rattus norvegicus [3] stood at 61 ml min-1 100g-1; in the assay with Rattus norvegicus [5], 58.9 ml min-1 100g-1; with Rattus norvegicus [7], 65.3 ml min-1 100g-1; in the assay with Rattus norvegicus [9], 60.4 ml min-1 100g-1; with Rattus norvegicus [12], 70.2 ml min-1 100g-1; with Rattus norvegicus [14], 70.4 ml min-1 100g-1. Besides, the results for the Flow rate in the assay on Rattus norvegicus [15] and with Rattus norvegicus [16] were 63.1 ml min-1 100g-1 and 67.9 ml min-1 100g-1, respectively. For the same compound, the inhibition in vivo at 32 mg/kg in the assay on Rattus norvegicus [4] stood at 68%. The compound further yielded an inhibition in assay [8] of 66%. Moreover, half-maximal inhibition against Histamine H2 receptor (IC50) required 1300 nM. For the same compound, the inhibition in vivo at 1 mg/kg in the assay with Rattus norvegicus [11] was found to be 82%.
Consider `CC(=O)OCC(=O)NCCCOc1cccc(CN2CCCCC2)c1` [ROXATIDINE ACETATE], for which, in the assay on Canis familiaris [2], the inhibition in vivo at 0.32 mg/kg worked out at 58%. The inhibition in [8] came out at 76%. The same compound registered an inhibition in vivo at 1 mg/kg in the assay on Rattus norvegicus [11] of 84%. The inhibition in vivo at 100 mg/kg in the assay on Rattus norvegicus [17] was 31%.
With `CNC(=C[N+](=O)[O-])NCCSCc1ccc(CN(C)C)o1` [RANITIDINE], the inhibition in vivo at 32 mg/kg in the assay on Rattus norvegicus [4] stood at 3%. Further, the Flow rate in the assay on Rattus norvegicus [18] is recorded as 55.4 ml min-1 100g-1; in the assay on Rattus norvegicus [19], 85.3 ml min-1 100g-1; in the assay with Rattus norvegicus [20] it was 82.3 ml min-1 100g-1; with Rattus norvegicus [21], 53.4 ml min-1 100g-1. The ED50 was 0.3 mg/kg in the assay with Canis familiaris [6], 30.5 mg/kg in the assay with Rattus norvegicus [22] and greater than 100 mg/kg in the assay on Rattus norvegicus [13]. In addition, the inhibition in assay [8] came out at 44%. This compound yielded an IC50 against Histamine H2 receptor of 3400 nM. Moreover, in the assay on Canis familiaris [23], the inhibition in vivo at 0.32 mg/kg is 41%. For the same compound, the inhibition in vivo at 1 mg/kg in the assay on Rattus norvegicus [24] came out at 72%.
Turning to `CN/C(=N\CCSCc1nc[nH]c1C)NC#N` [CIMETIDINE], the inhibition in vivo at 32 mg/kg in the assay with Rattus norvegicus [4] was found to be 33%. The inhibition in [8] stood at 43%. Besides, in the assay filed under Canis familiaris [25], the inhibition in vivo at 22 mg/kg came out at 22%. Also, the inhibition in vivo at 1 mg/kg with Rattus norvegicus [11] amounted to 53%.

The record behind these values is ChEMBL document CHEMBL1127497, “Studies on antiulcer drugs. 7. 2-Guanidino-4-pyridylthiazoles as histamine H2-receptor antagonists with potent gastroprotective effects against nonsteroidal antiinflammatory drug-induced injury” (J Med Chem, 1994).
